The source of these data is ChEMBL document CHEMBL1137388, “A novel class of potent nonglycosidic and nonpeptidic pan-selectin inhibitors” (2006).

SMILES strings stand for the structures.

As usually defined, the inhibition is the relative decrease from the control value, in per cent.

In assay [1] the target is T1, L-selectin (Homo sapiens) (UniProt P14151).
T1 sequence (whole entry): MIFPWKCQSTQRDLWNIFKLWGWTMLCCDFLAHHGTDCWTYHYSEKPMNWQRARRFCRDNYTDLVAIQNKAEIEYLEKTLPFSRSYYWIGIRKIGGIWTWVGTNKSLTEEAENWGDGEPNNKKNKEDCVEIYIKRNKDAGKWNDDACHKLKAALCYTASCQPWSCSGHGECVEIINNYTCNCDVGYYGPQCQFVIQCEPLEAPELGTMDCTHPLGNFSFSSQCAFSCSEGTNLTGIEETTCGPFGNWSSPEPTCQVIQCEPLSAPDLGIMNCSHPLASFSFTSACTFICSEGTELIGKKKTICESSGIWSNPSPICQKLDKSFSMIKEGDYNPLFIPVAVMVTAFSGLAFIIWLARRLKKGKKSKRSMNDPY
Description: Inhibition of sLex binding to L-selectin at 100 uM relative to control by glyco-ELISA assay. The procedure, abridged: (§1)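 Cell-free competitive binding assay. The named selectin is immobilized on microtiter plates, and compound plus sLex-tyrosine sulfate on biotinylated polyacrylamide are added. After incubation, bound ligand is detected by streptavidin-peroxidase, OD 414 nm, with empty-plate absorbance subtracted. Wells coated only with sLex define 0%; EDTA (blocks Ca2+-dependent binding) defines 100% inhibition.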

Assay [2] has as its target T2, P-selectin (Homo sapiens) (UniProt P16109).
T2 sequence (whole entry): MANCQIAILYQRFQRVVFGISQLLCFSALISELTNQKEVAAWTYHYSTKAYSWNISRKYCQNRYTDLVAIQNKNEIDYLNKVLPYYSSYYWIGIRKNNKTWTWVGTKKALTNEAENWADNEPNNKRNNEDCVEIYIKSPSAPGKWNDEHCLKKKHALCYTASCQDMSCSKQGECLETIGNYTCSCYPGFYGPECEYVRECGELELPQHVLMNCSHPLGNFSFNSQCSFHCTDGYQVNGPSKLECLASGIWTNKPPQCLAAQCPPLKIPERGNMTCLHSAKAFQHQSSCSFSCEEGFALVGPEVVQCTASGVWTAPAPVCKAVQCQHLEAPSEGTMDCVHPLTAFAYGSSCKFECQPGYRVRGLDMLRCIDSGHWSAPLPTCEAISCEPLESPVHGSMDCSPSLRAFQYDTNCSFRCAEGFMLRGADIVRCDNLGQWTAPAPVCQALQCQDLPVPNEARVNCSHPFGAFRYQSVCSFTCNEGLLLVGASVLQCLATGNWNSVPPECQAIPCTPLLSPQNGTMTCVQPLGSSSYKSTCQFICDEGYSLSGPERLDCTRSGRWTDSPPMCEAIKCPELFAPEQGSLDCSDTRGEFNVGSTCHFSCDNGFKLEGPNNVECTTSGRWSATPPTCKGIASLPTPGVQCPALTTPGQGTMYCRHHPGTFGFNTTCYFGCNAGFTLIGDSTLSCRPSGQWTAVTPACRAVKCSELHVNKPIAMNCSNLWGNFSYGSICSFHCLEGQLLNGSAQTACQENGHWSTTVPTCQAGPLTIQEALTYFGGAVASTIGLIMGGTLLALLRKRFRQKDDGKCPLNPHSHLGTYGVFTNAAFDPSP
The assay can be described thus: Inhibition of sLex binding to P-selectin at 500 uM relative to control by glyco-ELISA assay. The procedure, abridged:
as §1
In general terms: ELISA stands for enzyme-linked immunosorbent assay.

Assay [3] deals with T3, E-selectin (Homo sapiens) (UniProt P16581).
T3 sequence (whole entry): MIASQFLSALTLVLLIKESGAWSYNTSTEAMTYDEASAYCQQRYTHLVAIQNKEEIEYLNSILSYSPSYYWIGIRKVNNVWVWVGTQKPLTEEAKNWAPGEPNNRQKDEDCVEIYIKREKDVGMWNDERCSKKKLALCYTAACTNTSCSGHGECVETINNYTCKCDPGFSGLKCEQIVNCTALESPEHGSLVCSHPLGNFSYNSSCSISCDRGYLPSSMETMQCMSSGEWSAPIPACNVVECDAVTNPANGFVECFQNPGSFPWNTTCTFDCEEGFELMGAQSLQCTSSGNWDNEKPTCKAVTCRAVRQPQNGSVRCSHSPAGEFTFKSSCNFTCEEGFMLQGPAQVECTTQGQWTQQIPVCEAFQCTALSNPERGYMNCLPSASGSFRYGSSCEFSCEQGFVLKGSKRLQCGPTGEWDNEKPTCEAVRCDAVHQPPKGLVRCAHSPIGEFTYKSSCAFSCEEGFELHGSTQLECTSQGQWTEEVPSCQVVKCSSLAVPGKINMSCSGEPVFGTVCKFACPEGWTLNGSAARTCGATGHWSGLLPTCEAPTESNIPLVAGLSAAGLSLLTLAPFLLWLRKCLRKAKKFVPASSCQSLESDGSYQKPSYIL
The assay can be described thus: Inhibition of sLex binding to E-selectin at 100 uM relative to control by glyco-ELISA assay. The procedure, abridged:
as §1

Assay [4] is described as follows: Viability in ATP-lite assay relative to control. Set-up: concentration or dose not given beside the values. In kind it is functional.
Another assay concerns AEC. The assay can be described thus: Viability of BAEC by Roche-XTT assay relative to control. In kind it is functional, Bos taurus. Set-up: concentration or dose not given beside the values. The procedure, abridged: (§2)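 XTT assay: metabolically active cells convert yellow tetrazolium XTT to orange formazan. Untreated control viability set to 100%. Cells were BAEC or MM6 as named in each line; MM6 tested at 100 µM.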
On the technique in general: Tetrazolium dyes change colour on reduction, which living cells bring about.

The subject of another assay is Mus musculus. The assay can be described thus: Reduction in proteose peptone-induced PMN extravasation in C57BL/J mouse peritonitis model at 50 mg/kg, ip. Particulars: route intraperitoneal. Set-up: scale not given: the % may be the effect or the level left. Format: functional. Summed up: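 Male C57BL/6 mice received 100 µL of a 50 mg/mL compound suspension in corn oil ip, or vehicle, then 1 h later 3 mL of 3% proteose peptone ip. Peritoneal leukocytes were lavaged at 6 h with cold HBSS/5 mM EDTA and stained with PE-conjugated anti-PMN, MOMA-2 and anti-CD2 antibodies. Cells were classified by scatter and fluorescence. Mean ± SEM, n = 4.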

Assay [5] concerns MONO-MAC-6. Description: Viability of MM6 cells at 100 uM by Roche-XTT assay relative to control. Format: functional, Homo sapiens. Summed up: as §2
Assay [6] deals with T1, L-selectin (Homo sapiens). The assay can be described thus: Inhibition of sLex binding to L-selectin at 500 uM relative to control by glyco-ELISA assay. Summed up:
as §1

Assay [7] in a line: Inhibition of MM6 cell adhesion to BAEC at 100 uM relative to control by static assay. Format: functional. Summed up: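 BAEC monolayers (passage 1-3, 7 days after seeding) stimulated with 20 ng/mL TNFα for 4 or 16 h, test agent in DMSO or vehicle for 20 min at 37 °C/5% CO2. After washing, leukocytes added at 1 × 10^6 cells/mL for 30 min at 37 °C. Non-adherent cells washed off, adherent cells counted microscopically. TNFα-stimulated adhesion set to 100%. Single concentration, 100 µM.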

For assay [8], the target named is T2, P-selectin (Homo sapiens). Description: Inhibition of sLex binding to P-selectin at 100 uM relative to control by glyco-ELISA assay. Summed up:
as §1

In assay [9] the test system is MONO-MAC-6. The assay can be described thus: Viability of MM6 cells at 50 uM by Roche-XTT assay relative to control. Format: functional, Homo sapiens.

Regarding `CCCCCCCCCCOc1cc(OCCCCCCCCCC)cc(OCCCCCCN(c2ccc(C(=O)O)cc2)c2ccc(C(=O)O)cc2)c1`, the inhibition in assay [1] came to 41%; in assay [2] it was 81%; in [3] it was 94%; in [6], 82%; in [8] it was 35%. Moreover, the Activity in assay [4] turned out to be 77%; with AEC, 102%; in the assay on Mus musculus, 44%; in the assay with MONO-MAC-6 [5] it was 112%. Moreover, the inhibition at 100 µM in [7] came to 107%.
On to `CCCCCCCCCCOc1cccc(OCCCCCCON=C(c2ccc(C(=O)O)cc2)c2ccc(C(=O)O)cc2)c1`, for which the results for the Activity with MONO-MAC-6 [9] and in the assay with AEC were 12% and 40%, respectively. Also, the inhibition at 100 µM in assay [7] was 67%.
